Data set [1] has as its system Human immunodeficiency virus 1. Briefly: Antiviral activity against HIV1 HXB2 pseudovirus infected in human TZM-bl cells assessed as inhibition of viral entry treated 4 hrs post infection measured after 48 hrs by luciferase reporter gene assay. Type of data set: functional.
The nature of data set [2]: Cytotoxicity against human TZM-bl cells incubated for 3 days by XTT assay. Type of data set: cell-based. The conditions noted are these: TZM-bl cells. Put shortly:
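TZM-bl cells, 1 x 10^4/well, cultured overnight at 37 °C. Compounds added at graded concentrations for three days.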

A further data set relates to MT2. Briefly: Cytotoxicity against human MT2 cells incubated for 4 days by XTT assay. The format is cell-based. To be noted: mt2, 96 h, 96 h. The essentials:
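Run alongside the MT-2 multicycle infection assay. Compound at graded concentrations mixed with an equal volume of MT-2 cells (10^5 cells/ml). Medium replaced next day and culture continued four days.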
Background: Formazan colour is commonly taken as a measure of viable cells.

Data set [3] is described as follows: Inhibition of HIV1 HXB2 gp120-mediated cell to cell fusion using human MAGI-CCR5 cells as indicator cells and Env/Tat-expressing HL2/3 cells as effector cells preincubated with MAGI-CCR5 cells for 1 hr followed by HL2/3 cells addition by beta-galactosidase reporter gene assay. The conditions noted are these: Human immunodeficiency virus 1, HXB2. A general note: In a reporter assay the amount or activity of a reporter protein is the signal.

Data set [4] can be described thus: Inhibition of HIV1 reverse transcriptase by colorimetric assay. On the set-up: species or system Human immunodeficiency virus 1. The essentials:
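HIV-1 reverse transcriptase activity measured with a commercial colorimetric reverse transcriptase kit, following the maker's instructions.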

Data set [5] can be described thus: Aqueous solubility of the compound at 1 to 100 uM in PBS at pH 7.4 after 2 hrs by turbidimetric analysis. The format is physicochemical. Put shortly:
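DMSO stocks diluted 1:100 into phosphate-buffered saline pH 7.4, giving 1, 3, 10, 30 and 100 µM final in 1% DMSO. Seven replicate wells per concentration, incubated 2 h at 37 °C, absorbance read at 620 nm. Solubility taken as the concentration giving absorbance above the 1% DMSO vehicle.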

Data set [6] in a line: Apparent permeability from apical to basolateral side in human Caco2 cells at 10 uM at pH 7.4 by LC-MS/MS analysis. Type of data set: ADME, cell-based. To be noted: Caco-2, pH 7.4. Put shortly:
(§1)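 Caco-2 cells, passage 40-60, seeded on Transwell inserts at 1 x 10^5 cells/cm2 and grown 20 days in DMEM. Monolayers equilibrated 40 min in HBSS. Donor: compound at 10 µM final, 1% DMSO, in HBSS pH 7.4 with lucifer yellow as integrity marker. Sampled at 120 min, A-B and B-A, in duplicate, by LC-MS/MS. Papp = (dQ/dt)/(C0 × A); efflux ratio = Papp(B-A)/Papp(A-B).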

Data set [7] can be described thus: Apparent permeability from basolateral to apical side in human Caco2 cells at 10 uM at pH 7.4 by LC-MS/MS analysis. The conditions noted are these: Caco-2, pH 7.4. The format is ADME, cell-based. The essentials: as §1
Data set [8] in a line: Metabolic stability in human liver microsomes assessed as compound remaining at 45 mins in presence of NADPH by LC-MS/MS analysis. Type of data set: ADME, microsome. The conditions noted are these: read-out: Stability.
The nature of data set [9]: Intrinsic clearance in human liver microsomes assessed per mg protein in presence of NADPH by LC-MS/MS analysis. The conditions noted are these: read-out: CLH. Type of data set: ADME, microsome. (In general: Liver microsomes are a subcellular fraction often used to study metabolism.)
Data set [10] is described as follows: Unbound fraction in human plasma at 5 uM by LC-MS/MS based equilibrium dialysis. The format is ADME, cell-free.
A further data set concerns the target Cytochrome P450 2C19 (Homo sapiens, UniProt P33261). Briefly: Inhibition of CYP2C19 in human liver microsomes using mephenytoin as substrate after 60 mins in presence of NADPH by LC-MS/MS analysis. The format is ADME.
The target of another data set is Cytochrome P450 3A4 (Homo sapiens, UniProt P08684). Briefly: Inhibition of CYP3A4 in human liver microsomes using midazolam as substrate after 5 mins in presence of NADPH by LC-MS/MS analysis. Type of data set: ADME.
Another data set deals with Cytochrome P450 2D6 (Homo sapiens, UniProt P10635). Kind of data set: Inhibition of CYP2D6 in human liver microsomes using dextromethorphan as substrate after 5 mins in presence of NADPH by LC-MS/MS analysis. The format is ADME.
The target of another data set is Cytochrome P450 2C9 (Homo sapiens, UniProt P11712). Briefly: Inhibition of CYP2C9 in human liver microsomes using tolbutamide as substrate after 60 mins in presence of NADPH by LC-MS/MS analysis. Type of data set: ADME.
Data set [11] in a line: Inhibition of CYP1A in human liver microsomes using ethoxyresorufin as substrate after 5 mins in presence of NADPH by LC-MS/MS analysis.
Data set [12] has as its target Voltage-gated inwardly rectifying potassium channel KCNH2 (Homo sapiens, UniProt Q12809). Kind of data set: Inhibition of human ERG expressed in CHO cells by patch clamp electrophysiology assay. The format is cell-based.
Data set [13] relates to Vesicular stomatitis virus. Kind of data set: Antiviral activity against G-glycoprotein expressing VSV. The format is functional. The essentials:
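VSV-G pseudovirus made in HEK293T cells from pVPack-VSV-G, MLV gag-pol pVPack-GP and pFB-luc plasmids. Virus was preincubated 30 min with graded compound concentrations, then added to U87-CD4-CXCR4 cells (1 x 10^4/well, plated overnight).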

Data set [14] relates to Human immunodeficiency virus 1. Kind of data set: Antiviral activity against ENV pseudotyped CCR5-tropic HIV1 p1054.TC4.1499. Type of data set: functional. To be noted: Human immunodeficiency virus 1, p1054.TC4.1499.
In data set [15] the test system is Human immunodeficiency virus 1. Kind of data set: Antiviral activity against ENV pseudotyped CCR5-tropic HIV1 p9021_14.B2.4571. The conditions noted are these: Human immunodeficiency virus 1, p9021_14.B2.4571. Type of data set: functional.
Data set [16] deals with Human immunodeficiency virus 1. Briefly: Antiviral activity against ENV pseudotyped CCR5-tropic HIV1 subtype D QD435.100M.ENV.A4. The format is functional. The conditions noted are these: Human immunodeficiency virus 1, subtype D QD435.100M.ENV.A4. Put shortly: (§2)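 Env-pseudotyped viruses made by co-transfecting HEK293T cells with an Env-deleted pSG3 backbone (8 µg) and an Env-expression plasmid (8 µg). Supernatants were harvested 2 days after transfection, filtered, titered and stored at −80 °C. They were used for single-cycle infection, and IC50 was taken from percent inhibition.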

Data set [17] concerns Human immunodeficiency virus 1. Kind of data set: Antiviral activity against ENV pseudotyped CCR5-tropic HIV1 subtype C 6936-2, clone 21. Type of data set: functional. To be noted: Human immunodeficiency virus 1, subtype C 6936-2, clone 21. Put shortly: as §2
The test system of data set [18] is Human immunodeficiency virus 1. Briefly: Antiviral activity against ENV pseudotyped CCR5-tropic HIV1 subtype C 25711-2, clone 4. Type of data set: functional. The conditions noted are these: Human immunodeficiency virus 1, subtype C 25711-2, clone 4.
For data set [19], the system named is Human immunodeficiency virus 1. Kind of data set: Antiviral activity against ENV pseudotyped CCR5-tropic HIV1 subtype C 225925-2, clone 22. The format is functional. The conditions noted are these: Human immunodeficiency virus 1, subtype C 225925-2, clone 22. The essentials:
as §2

Data set [20] relates to Human immunodeficiency virus 1. Briefly: Antiviral activity against ENV pseudotyped CCR5-tropic HIV1 subtype D QA013.70I.ENV.M12. The format is functional. To be noted: Human immunodeficiency virus 1, subtype D QA013.70I.ENV.M12. The essentials: as §2
For data set [21], the system named is Human immunodeficiency virus 1. Kind of data set: Antiviral activity against ENV pseudotyped CCR5-tropic HIV1 subtype D QD435.100M.ENV.E1. The format is functional. The conditions noted are these: Human immunodeficiency virus 1, subtype D QD435.100M.ENV.E1.
The subject of data set [22] is Human immunodeficiency virus 1. Briefly: microbe, parasite or virus in culture. To be noted: Human immunodeficiency virus 1, subtype D/A BF535.W6M.ENV.A1.
The subject of data set [23] is Human immunodeficiency virus 1. Briefly: microbe, parasite or virus in culture. To be noted: Human immunodeficiency virus 1, subtype C Du422, clone 1.
Data set [24] relates to Human immunodeficiency virus 1. Briefly: microbe, parasite or virus in culture. The conditions noted are these: Human immunodeficiency virus 1, subtype C QB099.391 M.ENV.B1.
Data set [25] deals with Human immunodeficiency virus 1. Kind of data set: microbe, parasite or virus in culture. The conditions noted are these: Human immunodeficiency virus 1, subtype A/G CRF02_AG clone 263.
The test system of data set [26] is Human immunodeficiency virus 1. Kind of data set: microbe, parasite or virus in culture. The conditions noted are these: Human immunodeficiency virus 1, subtype A/G CRF02_AG clone 278.
Data set [27] deals with Human immunodeficiency virus 1. Briefly: microbe, parasite or virus in culture. The conditions noted are these: Human immunodeficiency virus 1, AC10.0, clone 29.
Data set [28] has as its system Human immunodeficiency virus 1. Briefly: microbe, parasite or virus in culture. The conditions noted are these: Human immunodeficiency virus 1, pCAAN5342 clone A2.
Data set [29] relates to Human immunodeficiency virus 1. Kind of data set: microbe, parasite or virus in culture. To be noted: Human immunodeficiency virus 1, subtype A QB726.70M.ENV.C4.
Data set [30] concerns Human immunodeficiency virus 1. Kind of data set: microbe, parasite or virus in culture. The conditions noted are these: Human immunodeficiency virus 1, subtype A2/D QG393.60M.ENV.B8.

As usually defined, the CC50 is the concentration that lowers cell viability or growth by half. Low readings indicate harm at low concentration, high ones better tolerance by the cells. For orientation: IC50 means the concentration that gives 50% inhibition. For orientation: solubility (kinetic) means the concentration staying in solution when a stock, usually in DMSO, is diluted into the medium. Usually Papp A→B stands for the apparent permeability from the apical to the basolateral side of a cell layer. Broadly, the Papp B→A is the apparent permeability from the basolateral to the apical side of a cell layer. A word on the fraction unbound: it is free concentration divided by total concentration. Read a high fraction unbound as much free substance.

Converted amounts (≈) assume the structure as drawn.

Cytochrome P450 2C9, sequence (P11712 whole entry): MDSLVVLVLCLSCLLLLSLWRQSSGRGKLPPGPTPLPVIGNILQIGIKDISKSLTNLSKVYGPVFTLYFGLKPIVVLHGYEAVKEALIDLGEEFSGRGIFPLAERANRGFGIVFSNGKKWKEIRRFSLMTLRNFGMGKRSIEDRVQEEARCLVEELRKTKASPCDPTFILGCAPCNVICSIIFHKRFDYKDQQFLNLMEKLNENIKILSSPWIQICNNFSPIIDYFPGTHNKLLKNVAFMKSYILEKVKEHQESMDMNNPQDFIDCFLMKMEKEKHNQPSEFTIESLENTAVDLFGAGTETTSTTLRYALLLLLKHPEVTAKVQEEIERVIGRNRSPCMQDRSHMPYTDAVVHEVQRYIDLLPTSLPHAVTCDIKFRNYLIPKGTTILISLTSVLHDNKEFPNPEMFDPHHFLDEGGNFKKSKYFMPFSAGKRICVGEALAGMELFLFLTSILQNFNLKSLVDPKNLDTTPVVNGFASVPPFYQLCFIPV
Cytochrome P450 2C19, sequence (P33261 whole entry): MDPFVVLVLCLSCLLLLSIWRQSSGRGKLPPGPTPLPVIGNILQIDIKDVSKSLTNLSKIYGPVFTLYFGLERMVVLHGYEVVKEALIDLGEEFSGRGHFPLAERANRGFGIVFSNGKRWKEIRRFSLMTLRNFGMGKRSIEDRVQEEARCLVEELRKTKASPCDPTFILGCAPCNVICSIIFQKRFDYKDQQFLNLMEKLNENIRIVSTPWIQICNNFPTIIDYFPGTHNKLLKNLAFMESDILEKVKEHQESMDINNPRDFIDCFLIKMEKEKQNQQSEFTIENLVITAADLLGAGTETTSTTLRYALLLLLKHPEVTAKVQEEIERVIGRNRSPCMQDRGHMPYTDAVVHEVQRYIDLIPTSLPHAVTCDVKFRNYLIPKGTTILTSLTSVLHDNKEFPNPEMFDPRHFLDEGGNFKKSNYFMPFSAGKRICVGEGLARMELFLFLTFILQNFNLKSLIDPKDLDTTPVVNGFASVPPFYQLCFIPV
Voltage-gated inwardly rectifying potassium channel KCNH2, sequence (Q12809 whole entry): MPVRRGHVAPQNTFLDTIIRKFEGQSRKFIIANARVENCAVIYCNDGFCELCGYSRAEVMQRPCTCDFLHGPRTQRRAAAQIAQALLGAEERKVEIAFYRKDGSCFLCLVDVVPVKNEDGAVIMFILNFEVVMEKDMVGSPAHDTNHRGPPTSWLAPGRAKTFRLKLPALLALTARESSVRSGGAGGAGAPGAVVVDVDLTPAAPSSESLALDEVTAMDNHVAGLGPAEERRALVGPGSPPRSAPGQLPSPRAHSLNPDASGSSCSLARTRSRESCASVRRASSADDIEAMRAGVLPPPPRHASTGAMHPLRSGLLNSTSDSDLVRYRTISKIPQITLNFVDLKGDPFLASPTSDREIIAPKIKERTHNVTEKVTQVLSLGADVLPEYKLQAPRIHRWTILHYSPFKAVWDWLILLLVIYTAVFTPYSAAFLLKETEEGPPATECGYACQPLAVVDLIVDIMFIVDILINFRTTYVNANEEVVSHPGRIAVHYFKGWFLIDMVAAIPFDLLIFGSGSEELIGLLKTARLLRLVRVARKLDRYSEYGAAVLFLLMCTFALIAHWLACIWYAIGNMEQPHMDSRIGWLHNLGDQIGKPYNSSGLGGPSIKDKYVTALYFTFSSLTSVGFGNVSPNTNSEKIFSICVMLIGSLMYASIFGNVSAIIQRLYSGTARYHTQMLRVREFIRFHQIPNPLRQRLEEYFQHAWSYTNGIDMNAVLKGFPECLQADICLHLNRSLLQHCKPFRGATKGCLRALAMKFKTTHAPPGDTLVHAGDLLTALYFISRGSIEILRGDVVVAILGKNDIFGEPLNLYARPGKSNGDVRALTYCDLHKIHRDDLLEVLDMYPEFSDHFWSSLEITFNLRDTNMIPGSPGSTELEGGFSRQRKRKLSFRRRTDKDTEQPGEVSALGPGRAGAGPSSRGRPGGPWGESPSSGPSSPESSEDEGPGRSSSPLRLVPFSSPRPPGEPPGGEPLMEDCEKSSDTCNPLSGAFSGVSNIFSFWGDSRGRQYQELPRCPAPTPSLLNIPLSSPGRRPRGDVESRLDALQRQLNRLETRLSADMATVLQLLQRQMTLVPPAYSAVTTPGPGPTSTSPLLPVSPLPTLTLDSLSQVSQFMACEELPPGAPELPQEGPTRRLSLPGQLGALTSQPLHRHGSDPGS
Cytochrome P450 3A4, sequence (P08684 whole entry): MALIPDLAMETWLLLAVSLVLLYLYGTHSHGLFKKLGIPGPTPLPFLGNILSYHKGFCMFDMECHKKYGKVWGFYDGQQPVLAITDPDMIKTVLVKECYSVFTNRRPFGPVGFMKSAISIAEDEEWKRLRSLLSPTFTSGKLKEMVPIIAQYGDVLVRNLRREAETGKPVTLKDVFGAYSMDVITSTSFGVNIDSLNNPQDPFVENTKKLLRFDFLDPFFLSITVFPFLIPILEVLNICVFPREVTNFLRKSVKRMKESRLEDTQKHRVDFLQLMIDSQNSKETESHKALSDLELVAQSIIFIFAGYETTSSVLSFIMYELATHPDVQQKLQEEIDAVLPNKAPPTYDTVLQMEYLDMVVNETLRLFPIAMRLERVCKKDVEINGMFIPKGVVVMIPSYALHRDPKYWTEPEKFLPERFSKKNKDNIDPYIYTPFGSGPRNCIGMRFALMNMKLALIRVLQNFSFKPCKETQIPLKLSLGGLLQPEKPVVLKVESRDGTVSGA
Cytochrome P450 2D6, sequence (P10635 whole entry): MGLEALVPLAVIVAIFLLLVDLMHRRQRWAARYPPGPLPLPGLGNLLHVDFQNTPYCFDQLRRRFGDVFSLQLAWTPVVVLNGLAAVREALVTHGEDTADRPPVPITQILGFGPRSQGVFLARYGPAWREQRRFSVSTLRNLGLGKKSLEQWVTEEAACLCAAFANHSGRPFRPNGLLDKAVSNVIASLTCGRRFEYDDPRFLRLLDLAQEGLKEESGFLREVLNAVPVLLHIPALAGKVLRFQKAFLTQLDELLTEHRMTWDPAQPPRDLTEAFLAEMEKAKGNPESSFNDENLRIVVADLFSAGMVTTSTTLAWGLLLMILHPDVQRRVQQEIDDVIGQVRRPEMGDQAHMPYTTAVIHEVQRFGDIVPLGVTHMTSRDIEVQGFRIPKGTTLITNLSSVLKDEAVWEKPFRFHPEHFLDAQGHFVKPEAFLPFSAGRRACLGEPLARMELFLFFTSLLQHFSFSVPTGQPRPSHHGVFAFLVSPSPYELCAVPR

For the compound `Cc1cn([C@H]2C[C@H](N=[N+]=[N-])[C@@H](CO)O2)c(=O)[nH]c1=O` [ZIDOVUDINE], in data set [1], the “inhibition (INH)” value stood at 50%.
On to `NCC(NC(=O)c1ccc(-c2cc(F)c(Cl)c(F)c2)[nH]1)c1ncc(CO)s1` (stereo in doubt), for which half-maximal cytotoxicity in data set [2] (CC50 at 72 h) was put at 39.5 µM. Further, the CC50 in the data set with MT2 was 37 µM. The IC50 in data set [3] is 13.3 µM; in data set [4] it was 8.4 µM; at Cytochrome P450 2C19, more than 25 µM; on Cytochrome P450 3A4 it was more than 25 µM; at Cytochrome P450 2D6, more than 25 µM; on Cytochrome P450 2C9 it was more than 25 µM. The half-inhibitory concentration (IC50) in data set [11] was more than 25 µM; in data set [12] it was 14.1 µM; in [13] it was 26 µM; in data set [14], 0.65 µM; in [15], 0.31 µM; in [16], 0.32 µM. Besides, the IC50 in data set [17] stood at 0.31 µM; in data set [18], 0.52 µM; in data set [19] it was 0.33 µM; in data set [20], 0.5 µM; in data set [21], 0.5 µM; in [22], 0.94 µM. For the same compound, the IC50 in [23] is 0.32 µM; in data set [24], 0.51 µM; in [25], 0.6 µM; in data set [26], 0.5 µM; in [27], 0.5 µM; in [28], 0.6 µM. Besides, the half-maximal inhibitory concentration (IC50) in data set [29] was found to be 0.51 µM; in [30] it was 0.27 µM. Moreover, the solubility (kinetic) at 2 h in [5] was determined as 65 µM (≈ 26.8 µg/mL). Besides, the Papp A→B at 10 µM in [6] came to 1.17 ×10⁻⁶ cm/s. Also, in data set [7], the Papp B→A at 10 µM is 17.2 ×10⁻⁶ cm/s. Besides, the remaining at […] in [8] worked out at 97.4%. Also, in [9], the microsomal CLint is less than 10 µL/min/mg. For the same compound, the fraction unbound at 5 µM in data set [10] was found to be 0.1.

Values taken from ChEMBL document CHEMBL4007461, “Synthesis, Antiviral Potency, in Vitro ADMET, and X-ray Structure of Potent CD4 Mimics as Entry Inhibitors That Target the Phe43 Cavity of HIV-1 gp120” (J Med Chem, 2017).
